# Test results from publication PMC11170630 (ACS Omega, 2024).
# Columns and labels:
# normal colonocyte = experiment: MTT cytotoxicity on normal colonic epithelial cells; assay type: cell-based, rat; settings: concentration at 100% cell viability (safe dose), 72 h, mean ± SEM
# Outline: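 Normal colonic epithelial cells were isolated by the Follmann & Birkner method, with modifications. Cytotoxicity of test compounds on these colonocytes was measured by MTT assay to define safe concentrations. Data are mean ± SEM of three measurements. Differences were tested by one-way ANOVA with Tukey's test, with significance at p < 0.05.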
# HCT-116 cells = experiment: MTT anticancer assay on colorectal cancer cell line HCT-116; assay type: cell-based, human; settings: for SI (selectivity index): HCT-116 cells over normal colonocytes; for IC50: Homo sapiens, HCT-116, 72 h, read-out: IC50 HCT-116, MTT, 72 h, mean ± SEM
# Outline: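 MTT viability assay on human colorectal carcinoma HCT-116 cells exposed to test compounds. Data are mean ± SEM of three measurements. Differences between treatments were tested by one-way ANOVA with Tukey's test, with significance at p < 0.05.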
# HCT-116 cell line = settings: read-out: IC50 cytotoxicity HCT-116 cell line; cited from earlier work
SMILES,EC100 normal colonocyte (normal colonocyte),"fold lower anticancer activity than compound 20 (HCT-116 cells; HCT-116 IC50, compared to 20)",SI (selectivity index) (HCT-116 cells),IC50 (HCT-116 cells),IC50 (HCT-116 cell line)
CC(=O)NS(=O)(=O)c1ccc(-n2cc(Cn3c(=O)c(Cc4ccccc4)nc4ccccc43)nn2)cc1 [Compound 19],0.150 ± 0.015 µM,4.6 fold,1.211,331 ± 4 nM,–
O=c1c(Cc2ccccc2)nc2ccccc2n1Cc1cn(-c2ccc(O)cc2)nn1 [Compound 16],0.556 ± 0.031 µM,–,5.000,222 nM,–
CC(=O)c1ccc(-n2cc(Cn3c(=O)c(Cc4ccccc4)nc4ccccc43)nn2)cc1 [Compound 18],0.212 ± 0.010 µM,–,10.633,218 nM,–
O=c1c(Cc2ccccc2)nc2ccccc2n1Cc1cn(-c2ccc(I)cc2)nn1 [Compound 15],0.103 ± 0.008 µM,–,3.244,135 ± 9 nM,–
"COc1cccc2c1C(=O)c1c(O)c3c(c(O)c1C2=O)C[C@@](O)(C(=O)CO)C[C@@H]3O[C@H]1C[C@H](N)[C@H](O)[C@H](C)O1 [DOX, doxorubicin, reference compound]",0.074 ± 0.008 µM,–,0.357,761 ± 50 nM,9630 nM
O=C(O)CNC(=O)c1ccc(-n2cc(Cn3c(=O)c(Cc4ccccc4)nc4ccccc43)nn2)cc1 [Compound 17],0.169 ± 0.036 µM,–,3.263,114 ± 1 nM,–
CNC(=O)c1cc(Oc2ccc(NC(=O)Nc3ccc(Cl)c(C(F)(F)F)c3)cc2)ccn1 [sorafenib],–,–,–,–,9400 nM
